This excerpt belongs to a sample that is enriched for hits.
GSK3beta inhib: inhibitors of human GSK3beta kinase. P49841. 0.038% of 300,000 active. activity score (negative = inhibition), % at 10 µM. GST-GSK3beta kinase, ADP-Glo luminescence, 60 min; stronger effect = lower value;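 active means more than half of replicate wells score below -50%, meaning over 50% inhibition versus plate controls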
Target sequence (P49841 whole entry, looked up): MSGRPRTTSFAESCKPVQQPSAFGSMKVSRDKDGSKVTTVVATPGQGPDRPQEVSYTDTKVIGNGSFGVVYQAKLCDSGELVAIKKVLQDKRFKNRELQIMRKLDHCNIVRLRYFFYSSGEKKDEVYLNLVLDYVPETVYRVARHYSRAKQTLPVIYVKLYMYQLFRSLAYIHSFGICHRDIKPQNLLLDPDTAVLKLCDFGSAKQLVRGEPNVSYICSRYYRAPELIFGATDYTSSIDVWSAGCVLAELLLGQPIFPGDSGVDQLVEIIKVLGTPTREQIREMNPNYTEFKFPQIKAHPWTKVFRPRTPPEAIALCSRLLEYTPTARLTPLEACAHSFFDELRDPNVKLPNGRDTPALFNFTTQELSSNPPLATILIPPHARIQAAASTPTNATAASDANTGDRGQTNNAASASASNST
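Assay system: GST-fused GSK3beta enzyme, cell-free / Medium: Tris pH 7.5 buffer with MgCl2, DTT, BSA, heparin / Also added: peptide substrate plus 25 µM ATP (final) / Compound: 10 µM single point / Timing: kinase reaction with compound 60 min at room temperature / Detection: ADP-Glo luminescence / Benchmarks: DMSO neutral wells and GW8510 at 20 µM as positive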
DYRK1A inh: inhibitors of rat Dyrk1A kinase | Q63470 | ADP-Glo luminescence, NFATc1 peptide | inhibition, % at 12.5 µM | 0.43% of 310,000 active; in the data active means inhibition above about 50%
STK33 inh: human STK33 kinase inhibition; Q9BYT3; 0.073% of 320,000 active; purified STK33, MBP phosphorylation, ADP-Glo luminescence; inhibition, % at 10 µM;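 active means inhibition at or above 25%, using the most active replicate where run in duplicate; inactive means inhibition below 25%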
CDK5 p35 inh: CDK5/p35 (human) kinase inhibition | Q00535+Q15078 | Recombinant CDK5/p35, ADP-Glo luminescence, 60 min | inhibition, % at 10 µM | 0.01% of 330,000 active;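 active means highest replicate inhibition of at least 50% and at least 75% of replicates reaching 50%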
GSK3A inh: human GSK-3 alpha kinase inhibition; 0.1% of 320,000 active; ADP-Glo luminescence, 60 min; inhibition, % at 10 µM;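 active means more than half of replicates show inhibition above 20%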;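 further: GST-tagged GSK-3 alpha with peptide substrate and 25 µM ATP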
Hits are given with their value; - = inactive; . = no result shown; ! = not active in a repeat.

SMILES	GSK3beta inhib	DYRK1A inh	STK33 inh	CDK5 p35 inh	GSK3A inh
CCCCC(CC)CNC(=O)C(Cc1ccccc1)NS(=O)(=O)c1ccc2c(c1)CCC(=O)N2 (stereo unspecified)	-	-	-	-	-
Nc1nc(NCCCN2CCOCC2)nc(Nc2cccc(F)c2)c1[N+](=O)[O-]	-71	-	-	-	57
Cc1ccc(N(CC(O)CN2CCCCC2)S(=O)(=O)c2ccccc2)cc1 (stereo unspecified)	-	-	-	-	94
Nc1nc(NCCOCCO)nc(NC2CCCCC2)c1[N+](=O)[O-]	-	-	-	-	52.3
CCN(CC)Cc1cc2[nH]c3c4ccc(Cl)cc4ncc3c2cc1OC	-52	.	.	-	.
Cn1c(=O)c2[nH]c(CCCc3nc4ccccc4[nH]3)nc2n(C)c1=O	.	-	.	-	.
COCCCNc1nc(N)c([N+](=O)[O-])c(NCC2CCCO2)n1 (stereo unspecified)	-	-	-	-	81
N#Cc1c(-c2ccccc2Cl)c2c([nH]c1=O)-c1ccccc1OC2	-	-	-	-	55
CN(C)c1nc2sc3c(c2c(=O)n1C)CC(C)(C)OC3	-	-	38	-	-
[2H]c1c([2H])c([2H])c(-c2nc(N3CCCCCC3)sc2C(=O)c2ccccc2)c([2H])c1[2H]	-	-	-	-	-
Cc1ccc(S(=O)(=O)Nc2c(C)cc(C)nc2Cl)cc1	-	-	-	-	-
COc1ccc(-c2oc3ncnc(NCCCN(C)C)c3c2-c2ccc(OC)cc2)cc1	-	-	38	-	-
CC(=O)c1ccc(N=Nc2c(C)[nH][nH]c2=O)cc1	-	-	-	-	-
CC(C)CNc1nc(N)c([N+](=O)[O-])c(NCC2CCCO2)n1 (stereo unspecified)	-	-	-	-	59
Cc1cc(C=C2C(=O)c3ccccc3C2=O)c(C)n1-c1cccc(C(=O)O)c1	-	-	43.5	-	-
c1nc(N2CCCC2)c2[nH]cnc2n1	-	-	31	-	-
COC(=O)c1nnn(-c2nonc2N)c1CN1CCc2ccccc21	-	-	-	-	64
CCOC(=O)Cc1nnc(NC(=O)COc2ccc(C)cc2)s1	-	-	27	-	-
COc1ccc(CNc2ncnc3cc(Cl)ccc23)cc1OC	-	-	.	-	.
N#Cc1ccccc1CSc1nnc(-c2ccncc2)o1	-52	-	-	-	-
COc1cc(/C=N/Nc2cc(C)nc(N)n2)ccc1O	-	-	-	-	-
COc1ccc2oc3cc(C)[n+]([O-])c(-c4ccc(C)cc4)c3c2c1	-55	-	-	-	53
Nc1nonc1-n1nnc(C(=O)N/N=C/c2ccccc2F)c1-c1cccs1	-	-	-	-	64.0
CCOc1ccc(NC(=O)CN(C)CC(=O)Nc2ccc(F)c(F)c2F)cc1OCC	-	.	-	-	-
O=[N+]([O-])c1cccc(/C([O-])=C(/C(=S)Nc2ccccc2)[n+]2ccccc2)c1	-	-	-	-	-
SMILES	GSK3beta inhib	DYRK1A inh	STK33 inh	CDK5 p35 inh	GSK3A inh
Nc1nc(Nc2cccc(F)c2)nc(N2CCOCC2)c1[N+](=O)[O-]	-	-	-	-	-
Fc1cccc(Cl)c1CSc1nnc(-c2ccncc2)o1	-	-	-	-	57
O=C(NC(=S)N1CCCCCC1)c1ccc(Cl)cc1Cl	-	-	-	-	-
CCCN1C=CC(=C2C(=O)c3ccccc3C2=O)C=C1	-	-	31	-	-
CCc1c(C)c(C#N)c2nc3ccccc3n2c1NCCOC	-	-	-	-	-
c1nc(N2CCCCCC2)c2[nH]cnc2n1	-	-	-	-	-
CCCNCC1COc2ccccc2O1 (stereo unspecified)	-52	.	-	.	-
N#Cc1ccccc1S(=O)(=O)N1CCN(C(=O)[C@@H]2CCCN2C(=O)c2cccs2)CC1	.	.	-	-	-
CC(C)CNc1nc(N)c([N+](=O)[O-])c(NC2CCCCC2)n1	-	-	-	-	-
O=C(NCCS(=O)(=O)c1ccc(Br)cc1)c1ccc(Cl)cc1Cl	-	-	-	-	-
N#C/C(=N\Nc1c(Cl)cccc1Cl)C(=O)NN	-	-	-	-	75
C=CCNc1nc(N)c(C(=O)c2ccc3c(c2)OCO3)s1	.	-	-	-	79.2
O=C1CCNc2ccc(-c3ccccc3)cc21	-	-	-	-	-
COc1ccc(/C=C/c2nc3ccccc3n2C)cc1	-	-	50	-	-
COc1c(-c2ccc(O)c(O)c2)oc2cc(O)cc(O)c2c1=O	-	85	-	-	90

High-throughput results from PubChem BioAssay.
